KCNQ1 act = potentiates or activates the human KCNQ1 potassium channel. P51787. CHO-K1 KCNQ1, thallium flux FluxOR fluorescence; active compounds read high. B-score at 10 µM. hit rate 0.35% among 310,000. AID 2648;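 active = fluorescence ratio B-score, a plate-corrected score, at least three library SD, with initial intensity B-score within 5 SD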
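Assay system: CHO-K1 cells stably expressing KCNQ1. Medium: assay buffer for compound exposure, DMSO matched across wells. Timing: 37 °C overnight plating, 90-min dark dye load, 20-min compound pretreatment. Signal: kinetic FluxOR fluorescence, 10 s baseline plus 110 s post-stimulus.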
hERG rescue = hERG (human) protection from proarrhythmic block; activation (rescue from dofetilide block), less the hit threshold, % at 10 µM; hit rate 0.51% among 310,000; CHO-hERG, FluxOR thallium flux, dofetilide IC70 present;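 active = activation above the mean of controls blocked by dofetilide plus 5 SD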;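 note: thallium influx through hERG after potassium depolarization seen as dye fluorescence rise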
Target sequence (Q12809 whole entry, looked up): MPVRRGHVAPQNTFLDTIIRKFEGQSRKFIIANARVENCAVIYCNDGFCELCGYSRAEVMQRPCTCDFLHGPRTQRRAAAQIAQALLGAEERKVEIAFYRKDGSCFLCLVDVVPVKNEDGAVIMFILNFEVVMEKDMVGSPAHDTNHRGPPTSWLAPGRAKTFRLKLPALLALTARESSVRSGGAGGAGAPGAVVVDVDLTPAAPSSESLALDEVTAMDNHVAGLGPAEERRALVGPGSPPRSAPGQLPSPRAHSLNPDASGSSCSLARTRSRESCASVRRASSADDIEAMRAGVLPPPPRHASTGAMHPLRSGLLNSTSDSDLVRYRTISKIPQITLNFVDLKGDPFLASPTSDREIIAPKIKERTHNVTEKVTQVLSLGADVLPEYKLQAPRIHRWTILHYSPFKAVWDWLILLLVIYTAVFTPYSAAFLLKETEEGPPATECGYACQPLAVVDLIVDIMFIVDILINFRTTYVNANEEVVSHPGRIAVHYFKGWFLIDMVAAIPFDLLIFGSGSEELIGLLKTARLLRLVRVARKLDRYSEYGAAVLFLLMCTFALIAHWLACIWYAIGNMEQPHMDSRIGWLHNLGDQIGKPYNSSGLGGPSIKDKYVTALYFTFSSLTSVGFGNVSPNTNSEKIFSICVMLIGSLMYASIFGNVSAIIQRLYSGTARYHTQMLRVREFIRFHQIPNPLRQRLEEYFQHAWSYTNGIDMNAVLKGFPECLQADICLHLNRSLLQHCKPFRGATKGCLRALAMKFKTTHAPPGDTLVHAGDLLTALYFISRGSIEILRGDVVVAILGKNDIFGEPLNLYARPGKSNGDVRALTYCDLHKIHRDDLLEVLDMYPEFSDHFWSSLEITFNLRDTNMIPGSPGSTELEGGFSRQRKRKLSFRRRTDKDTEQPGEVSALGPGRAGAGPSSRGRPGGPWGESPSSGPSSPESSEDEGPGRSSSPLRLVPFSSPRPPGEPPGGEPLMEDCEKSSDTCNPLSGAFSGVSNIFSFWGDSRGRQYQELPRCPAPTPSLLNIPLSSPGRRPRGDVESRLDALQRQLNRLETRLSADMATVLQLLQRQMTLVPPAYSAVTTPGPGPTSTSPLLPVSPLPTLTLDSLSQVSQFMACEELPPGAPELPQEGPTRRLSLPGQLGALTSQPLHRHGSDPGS
KCNK3 block = human KCNK3 channel inhibition, primary screen; O14649; CHO-KCNK3 thallium flux, FluxOR fluorescence; active compounds read low; B-score at 10 µM; hit rate 0.84% among 340,000; AID 602410;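 active = B-score under library mean minus 4 SD, starting fluorescence ratio at most library mean plus 5 SD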;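 note: more negative B-score means stronger inhibition of thallium flux through KCNK3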
KCNK9 block = human KCNK9 channel inhibition; HEK293 KCNK9, FluxOR thallium flux fluorescence; active compounds read low; hit rate 1.2% among 310,000; AID 488922; Q9NPC2; B-score at 10 µM;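 active = ratio B-score over 3 SD below the library mean, with starting fluorescence within 5 SD of its mean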;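 note: negative B-score means less thallium flux so channel inhibition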
KCNQ1 inh = inhibitors of human KCNQ1 potassium channel. CHO-K1 KCNQ1, FluxOR thallium flux fluorescence; active compounds read high. B-score at 10 µM. hit rate 1.3% among 310,000. P51787. AID 2642;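 active = compounds whose thallium flux B-score, printed positive for inhibition, exceeds three library SD while starting fluorescence stays within three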;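 note: channel opened by potassium depolarization with thallium stimulus after 20 min compound exposure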
KCNK9 block conf = human KCNK9 inhibitor confirmation; shares compounds with KCNK9 block; HEK293 KCNK9 cells, FluxOR thallium flux fluorescence; inhibition, % at 10 µM; hit rate 43% among 4,900; AID 492992;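 active = thallium signal inhibited by more than 5 SD of the compound-free buffer control wells, on both duplicate plates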;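 note: 0% = assay buffer control wells without compound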
Kir21 sel = tests whether KCNK9 modulators also affect mouse Kir2.1; shares compounds with KCNK9 block; Kir2.1 cells, FluxOR thallium flux fluorescence; inhibition, % at 10 µM; hit rate 4% among 4,900;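 active = thallium signal drop more than 5 SD beyond the mean of the no-compound control wells, seen in both duplicate plates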;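 note: signal is fluorescence rise after thallium addition divided by baseline fluorescence; plate controls were assay buffer only for no effect and full block by chlorpromazine control for full effect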
HEK293 Tl ctr = non-induced cell nonspecific activity of KCNK9 modulators; shares compounds with KCNK9 block; non-induced KCNK9-HEK293, FluxOR thallium flux; inhibition, % at 10 µM; hit rate 40% among 4,900;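 active = thallium signal drop beyond 5 SD of the untreated control mean, on both duplicate plates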;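 note: plate controls were buffer only IC0 wells for no effect and SID17386958 at its maximal inhibitory level for full effect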
* marks the source's active call; other numbers are inactive results; i = inactive; · = not tested or not shown. Rows were chosen to be rich in hits. Some 3.1% of all compounds tested hit in one or more screens of this group.

SMILES	KCNQ1 act	hERG rescue	KCNK3 block	KCNK9 block	KCNQ1 inh	KCNK9 block conf	Kir21 sel	HEK293 Tl ctr
CCCC(=O)Nc1ccccc1NC(=O)c1ccc(OCC)cc1	i	-7	i	i	i	·	·	·
CC(C1CC2CCC1C2)n1c(-c2ccco2)n[nH]c1=S (configuration not stated)	i	-4	i	-15*	i	62%*	i	i
CCOc1ccc(NC(=O)CC2C(=O)N(c3ccc(OC)c(Cl)c3)C(=S)N2C2CC2)cc1 (configuration not stated)	i	-5	i	i	i	·	·	·
O=C(NC1CC2CCCC(C1)N2C(=O)Nc1ccc(Cl)c(C(F)(F)F)c1)C1CC1 (configuration not stated)	i	-14	i	i	i	·	·	·
O=C(Cn1cnc2ccccc21)c1ccc(Cl)cc1	i	-5	i	i	i	·	·	·
CCOC(=O)c1cccnc1SCC(=O)N(C)c1ccccc1	i	-8	i	i	i	·	·	·
COc1ccc(OCC(=O)Nc2c3c(nn2C(C)(C)C)CSC3)cc1	i	-14	i	-14*	i	57%*	i	24%*
O=c1c(C/C=C/c2ccccc2)c(O)ccn1CCc1c[nH]c2ccccc12	i	-9	i	i	i	i	i	i
COc1cc(NC(=O)C2CCCN(S(=O)(=O)c3cccc4nsnc34)C2)cc(OC)c1 (configuration not stated)	i	-8	i	i	i	i	i	i
CCOC(=O)C1(C)NC(c2cccc(C)c2)C2C(=O)N(c3ccccc3)C(=O)C21 (configuration not stated)	i	-11	i	i	i	i	i	i
CC(C)c1ccc(NC2CCCN(C(=O)c3cccs3)C2)cc1 (configuration not stated)	i	-8	i	i	i	i	i	i
COc1ccc(COC(=O)Nc2cc3c(C(F)(F)F)nn(C)c3s2)cc1	i	-11	i	i	i	i	i	i
Cc1cccc(OCCCOc2cccc3cccnc23)c1C	i	-7	i	i	i	·	·	·
COc1ccc(C(=O)Nc2sc3c(c2C(=O)NCc2ccco2)CCCC3)cc1OC	i	-9	i	-12*	i	31%*	i	i
COc1ccccc1N1CCN(C2CCCN(S(=O)(=O)c3cccc(Cl)c3)C2)CC1 (configuration not stated)	i	-12	i	i	i	i	i	i
COc1ccc(NCc2nc3ccccc3n2CCOc2ccccc2)cc1	i	-5	i	-11*	i	i	i	33%*
CCCCOC(=O)c1ccc(NC(=O)c2cc(Cl)ccc2OC)cc1	i	-5	i	i	i	·	·	·
Cc1cccc(CN2CCN(C(=O)CN(C)C(C)C(=O)Nc3ccc(C(N)=O)cc3)CC2)c1 (configuration not stated)	·	·	i	·	·	·	·	·
C#Cc1cccc(C(=O)N2CCCC(C(=O)c3ccc(OC)cc3C)C2)c1 (configuration not stated)	i	-12	i	i	i	i	i	i
CCN1CCN(c2ncnc3scc(-c4ccc(OC)cc4)c23)CC1	i	-7	i	i	i	·	·	·
COc1cccc(OCCOCCOc2ccc(C)cc2[N+](=O)[O-])c1	i	-10	i	i	i	i	i	i
CCOC(=O)c1cc(CC)sc1NC(=O)COC	i	-6	i	i	i	·	·	·
O=C(N/N=C/c1ccccc1F)c1ccccc1OCc1ccccc1	i	-9	i	i	i	·	·	·
CC(C)(C)OC(=O)NCCc1nnc(SCC(N)=O)o1	i	-20	i	i	i	·	·	·
O=C(COC(=O)c1cc[n+]([O-])cc1)NCC12CC3CC(CC(C3)C1)C2	i	-8	i	i	i	·	·	·
SMILES	KCNQ1 act	hERG rescue	KCNK3 block	KCNK9 block	KCNQ1 inh	KCNK9 block conf	Kir21 sel	HEK293 Tl ctr
Cc1cccc(OCCn2c(-c3ccco3)nc3ccccc32)c1	i	-18	i	-10*	i	30%*	i	34%*
CC1(C)Oc2ccc3ccc(=O)oc3c2/C(=C/N)C1=O	i	-1	i	i	i	·	·	·
CC(N=c1ccccn1C(=O)Nc1ccc(F)cc1)c1ccco1 (configuration not stated)	i	-5	i	i	i	·	·	·
Cc1cc(O)c(NC(=O)c2cc([N+](=O)[O-])ccc2Cl)cc1C	i	-17	i	-14*	i	62%*	i	i
CN(Cc1cc(-c2ccccc2)on1)C(=O)c1cc(COc2c(F)cccc2F)on1	i	-19	i	-13*	i	66%*	i	30%*
O=C(Nc1nccs1)c1cc(-c2ccco2)nc2ccccc12	i	-21	i	i	i	·	·	·
CN(C)S(=O)(=O)c1cccc(COc2ccccc2C(=O)Nc2ccccc2)c1	i	-10	i	i	i	·	·	·
COc1ccc(C(=O)OCC(=O)Nc2c(C)n(C)n(-c3ccccc3)c2=O)cc1OC	·	·	i	·	·	·	·	·
O=[N+]([O-])c1cc2c(cc1/C=N/Nc1nc(N3CCCC3)nc(N3CCCC3)n1)OCO2	i	-4	i	i	i	i	i	i
O=C(N/N=C/c1ccco1)c1cccc(N2Cc3ccccc3C2)c1	i	-10	i	i	i	·	·	·
Cc1ccccc1NC(=O)NCc1ccccn1	i	-10	i	i	i	·	·	·
Cn1c(SCC#N)nc2ccccc2c1=O	i	-11	i	i	i	·	·	·
COc1cc(CN2CCN(c3cc(C)ccc3C)CC2)cc([N+](=O)[O-])c1O	i	-13	·	i	i	i	i	i
Cc1ccc(SCc2ccc(C(=O)N3CCCCC3)cc2)cc1	i	-6	i	i	i	i	i	i
O=C(/C=C/c1ccco1)Oc1cc(Br)cc(/C=N/NC(=O)c2ccccc2O)c1	i	-11	i	-14*	i	76%*	i	38%*
O=C(CSc1nc2ccccc2c(=O)n1-c1ccc(Cl)cc1)c1ccco1	i	-9	i	i	i	·	·	·

Assay outcomes as filed in PubChem.
